Measurements as given in ChEMBL document CHEMBL4376814, “Novel cyclin-dependent kinase 9 (CDK9) inhibitor with suppression of cancer stemness activity against non-small-cell lung cancer” (Eur J Med Chem, 2019).
The source made the active and inactive calls. The calls are words filed in the database; no cut-off is given here.

Assays:
[1] = system: Calcium/calmodulin-dependent protein kinase kinase 2 (Homo sapiens), Q96RR4 [T85S]; experiment: Inhibition of recombinant full-length human CaMKK2 T85S mutant at 1 uM using calmodulin as substrate measured after 40 mins in presence of [gamma33P]ATP by scintillation counting method relative to control
NCI-H1299 [2] = experiment: Antitumour activity against human H1299 cells xenografted in Balb/c mouse assessed as effect on CDK9 level at 20 to 80 mg/kg, po administered for 3 weeks by […] based light microscopic analysis; format: functional, organism-based
Method in brief: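 Tumours came from the H1299 oral-dosing xenograft run for 3 weeks. Formalin-fixed, paraffin-embedded 5-µm sections were deparaffinized and rehydrated. Primary antibodies (CDK9, cyclin T1, p-Rb Ser780, RNAPII CTD Ser5, Oct4) used at 1:100 overnight at 4 °C. Biotinylated secondary for 1 h at room temperature, then ABC-peroxidase/DAB, hematoxylin counterstain and light microscopy.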

[3] = target: Testis-specific serine/threonine-protein kinase 2 (Homo sapiens) (UniProt Q96PF2); experiment: Inhibition of recombinant full-length human TSSK2 at 1 uM using KKKVSRSGLYRSPSMPENLNRPR as substrate measured after 40 mins in presence of [gamma33P]ATP by scintillation counting method relative to control
Testis-specific serine/threonine-protein kinase 2 (Homo sapiens), sequence (Q96PF2 whole entry): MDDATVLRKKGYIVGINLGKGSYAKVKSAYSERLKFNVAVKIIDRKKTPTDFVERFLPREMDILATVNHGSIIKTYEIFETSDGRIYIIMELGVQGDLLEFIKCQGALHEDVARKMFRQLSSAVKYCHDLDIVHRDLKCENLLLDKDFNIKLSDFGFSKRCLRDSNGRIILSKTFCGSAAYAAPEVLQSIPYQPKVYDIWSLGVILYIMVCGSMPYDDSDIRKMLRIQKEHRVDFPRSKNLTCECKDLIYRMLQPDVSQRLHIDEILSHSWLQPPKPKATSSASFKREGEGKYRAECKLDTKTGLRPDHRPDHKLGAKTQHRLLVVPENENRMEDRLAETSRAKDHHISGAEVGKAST

[4] = target: Serine/threonine-protein kinase Chk2 (Homo sapiens) (UniProt O96017); experiment: Inhibition of recombinant human CHK2 (5 to end residues) at 1 uM using KKKVSRSGLYRSPSMPENLNRPR as substrate measured after 40 mins in presence of [gamma33P]ATP by scintillation counting method relative to control
Method in brief: (§1)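 Single-point inhibition at 1 µM was measured in the Eurofins KinaseProfiler panel. Values are the mean of two independent experiments.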

[5] = target: Ephrin type-B receptor 3 (Homo sapiens) (UniProt P54753); experiment: Inhibition of recombinant human EphB3 (599 to 920 residues) at 1 uM using poly(Glu, Tyr) 4:1 as substrate measured after 40 mins in presence of [gamma33P]ATP by scintillation counting method relative to control; method in brief: as §1
Ephrin type-B receptor 3 (Homo sapiens), sequence (P54753 whole entry, the tested form may be a part): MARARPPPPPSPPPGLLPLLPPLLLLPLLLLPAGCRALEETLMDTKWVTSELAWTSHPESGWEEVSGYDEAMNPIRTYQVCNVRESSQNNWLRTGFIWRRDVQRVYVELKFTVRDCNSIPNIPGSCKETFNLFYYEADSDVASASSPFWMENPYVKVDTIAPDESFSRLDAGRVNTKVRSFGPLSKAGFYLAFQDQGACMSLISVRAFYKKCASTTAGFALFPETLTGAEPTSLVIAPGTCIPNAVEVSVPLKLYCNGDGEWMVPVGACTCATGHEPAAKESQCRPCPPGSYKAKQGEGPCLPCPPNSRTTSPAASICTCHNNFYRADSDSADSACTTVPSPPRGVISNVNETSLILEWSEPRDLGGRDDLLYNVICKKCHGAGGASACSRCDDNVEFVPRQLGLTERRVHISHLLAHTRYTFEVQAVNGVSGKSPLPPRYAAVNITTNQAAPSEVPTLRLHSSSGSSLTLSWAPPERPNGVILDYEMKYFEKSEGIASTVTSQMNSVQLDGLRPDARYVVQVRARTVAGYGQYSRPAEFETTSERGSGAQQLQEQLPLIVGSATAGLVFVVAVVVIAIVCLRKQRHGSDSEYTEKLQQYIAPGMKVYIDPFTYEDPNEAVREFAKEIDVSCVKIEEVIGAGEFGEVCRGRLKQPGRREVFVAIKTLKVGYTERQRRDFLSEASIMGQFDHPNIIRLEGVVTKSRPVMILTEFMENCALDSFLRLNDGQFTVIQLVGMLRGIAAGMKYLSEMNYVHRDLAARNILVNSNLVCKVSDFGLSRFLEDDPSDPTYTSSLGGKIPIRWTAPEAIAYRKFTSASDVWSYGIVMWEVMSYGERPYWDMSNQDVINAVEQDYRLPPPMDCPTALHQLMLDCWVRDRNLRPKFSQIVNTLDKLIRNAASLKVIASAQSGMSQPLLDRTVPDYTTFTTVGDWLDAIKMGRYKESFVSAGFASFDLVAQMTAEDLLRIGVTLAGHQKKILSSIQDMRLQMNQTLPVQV

A549 = experiment: Inhibition of tumorsphere formation in human A549 cells after 2 weeks by microscopic analysis; format: functional, cell-based
Homo sapiens = species on record: Homo sapiens; experiment: Inhibition of recombinant human ARAF Y301D/Y302D mutant (273 to end residues) at 1 uM using myelin basic protein as substrate measured after 40 mins in presence of [gamma33P]ATP by scintillation counting method relative to control
[6] = target: Eukaryotic translation initiation factor 2-alpha kinase 1 (Homo sapiens) (UniProt Q9BQI3); experiment: Inhibition of recombinant human HRI (140 to end residues) at 1 uM using RSRSRSRSRSRSRSR as substrate measured after 120 mins in presence of [gamma33P]ATP by scintillation counting method relative to control
[7] = target: Calcium/calmodulin-dependent protein kinase type II subunit beta (Homo sapiens) (UniProt Q13554); experiment: Inhibition of recombinant human CaMK2 beta (1 to 315 resiudes) at 1 uM using calmodulin as substrate measured after 40 mins in presence of [gamma33P]ATP by scintillation counting method relative to control
Calcium/calmodulin-dependent protein kinase type II subunit beta (Homo sapiens), sequence (Q13554 whole entry): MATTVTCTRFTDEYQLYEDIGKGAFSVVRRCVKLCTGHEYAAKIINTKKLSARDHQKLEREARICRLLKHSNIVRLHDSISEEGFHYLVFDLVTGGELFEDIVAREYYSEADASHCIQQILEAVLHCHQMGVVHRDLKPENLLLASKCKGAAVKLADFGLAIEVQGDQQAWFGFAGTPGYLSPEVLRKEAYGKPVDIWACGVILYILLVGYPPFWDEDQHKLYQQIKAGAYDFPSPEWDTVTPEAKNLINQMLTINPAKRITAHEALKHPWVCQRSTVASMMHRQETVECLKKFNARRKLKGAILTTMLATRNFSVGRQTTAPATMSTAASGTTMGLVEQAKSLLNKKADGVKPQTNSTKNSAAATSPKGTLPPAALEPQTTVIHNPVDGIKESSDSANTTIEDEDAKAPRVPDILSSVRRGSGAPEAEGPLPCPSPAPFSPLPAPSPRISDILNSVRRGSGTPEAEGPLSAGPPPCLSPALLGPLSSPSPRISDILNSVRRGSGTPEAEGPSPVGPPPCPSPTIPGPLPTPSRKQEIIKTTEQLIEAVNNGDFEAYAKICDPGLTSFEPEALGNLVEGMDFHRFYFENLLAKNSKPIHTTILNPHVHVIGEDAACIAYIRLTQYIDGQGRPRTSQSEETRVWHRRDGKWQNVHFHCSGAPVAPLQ

[8] = target: Dual specificity mitogen-activated protein kinase kinase 3 (Homo sapiens) (UniProt P46734); experiment: Inhibition of human MKK3 at 1 uM by radiometric method relative to control
Dual specificity mitogen-activated protein kinase kinase 3 (Homo sapiens), sequence (P46734 whole entry): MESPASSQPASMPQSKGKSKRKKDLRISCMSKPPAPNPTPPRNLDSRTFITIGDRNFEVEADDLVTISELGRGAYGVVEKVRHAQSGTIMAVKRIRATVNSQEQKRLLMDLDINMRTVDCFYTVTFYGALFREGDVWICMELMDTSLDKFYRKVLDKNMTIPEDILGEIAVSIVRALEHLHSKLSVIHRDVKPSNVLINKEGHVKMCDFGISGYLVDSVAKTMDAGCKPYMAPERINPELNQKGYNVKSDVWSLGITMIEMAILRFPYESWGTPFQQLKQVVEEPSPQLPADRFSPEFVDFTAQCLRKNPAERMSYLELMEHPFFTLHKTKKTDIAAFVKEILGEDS
Method in brief: (§2)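 Percent inhibition of kinase activity at a single compound concentration, measured by the outsourced Eurofins KinaseProfiler panel. Values are the mean of two independent experiments.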

[9] = target: Death-associated protein kinase 3 (Homo sapiens) (UniProt O43293); experiment: Inhibition of recombinant human ZIPK (1 to 290 residues) at 1 uM using KKLNRTLSFAEPG as substrate measured after 40 mins in presence of [gamma33P]ATP by scintillation counting method relative to control; method in brief: as §1
Death-associated protein kinase 3 (Homo sapiens), sequence (O43293 whole entry, looked up, the tested form may be a part): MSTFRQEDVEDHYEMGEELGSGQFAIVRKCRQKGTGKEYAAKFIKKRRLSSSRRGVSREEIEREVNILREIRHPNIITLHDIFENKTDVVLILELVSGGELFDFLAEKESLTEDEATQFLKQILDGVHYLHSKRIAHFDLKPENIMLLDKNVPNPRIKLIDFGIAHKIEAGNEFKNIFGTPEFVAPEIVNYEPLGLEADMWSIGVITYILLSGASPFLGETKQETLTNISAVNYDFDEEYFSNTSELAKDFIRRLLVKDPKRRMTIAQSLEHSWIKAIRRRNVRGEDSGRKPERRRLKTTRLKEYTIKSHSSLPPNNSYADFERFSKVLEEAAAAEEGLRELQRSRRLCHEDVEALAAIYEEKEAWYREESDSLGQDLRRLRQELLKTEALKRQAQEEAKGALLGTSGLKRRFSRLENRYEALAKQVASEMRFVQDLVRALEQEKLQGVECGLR

[10] = system: RAF proto-oncogene serine/threonine-protein kinase (Homo sapiens), P04049 [Y340D,Y341D]; experiment: Inhibition of recombinant human c-RAF Y340D/Y341D double mutant ([…]) at 1 uM using inactive MEK1 as substrate measured after 40 mins in presence of [gamma33P]ATP by scintillation counting method relative to control
[11] = target: MAP kinase-interacting serine/threonine-protein kinase 2 (Homo sapiens) (UniProt Q9HBH9); experiment: Inhibition of recombinant full-length human Mnk2 at 1 uM using myelin basic protein as substrate measured after 40 mins in presence of [gamma33P]ATP by scintillation counting method relative to control
[12] = target: Serine/threonine-protein kinase PAK 4 (Homo sapiens) (UniProt O96013); experiment: Inhibition of recombinant human PAK4 (295 to end residues) at 1 uM using myelin basic protein as substrate measured after 40 mins in presence of [gamma33P]ATP by scintillation counting method relative to control
Serine/threonine-protein kinase PAK 4 (Homo sapiens), sequence (O96013 whole entry, looked up): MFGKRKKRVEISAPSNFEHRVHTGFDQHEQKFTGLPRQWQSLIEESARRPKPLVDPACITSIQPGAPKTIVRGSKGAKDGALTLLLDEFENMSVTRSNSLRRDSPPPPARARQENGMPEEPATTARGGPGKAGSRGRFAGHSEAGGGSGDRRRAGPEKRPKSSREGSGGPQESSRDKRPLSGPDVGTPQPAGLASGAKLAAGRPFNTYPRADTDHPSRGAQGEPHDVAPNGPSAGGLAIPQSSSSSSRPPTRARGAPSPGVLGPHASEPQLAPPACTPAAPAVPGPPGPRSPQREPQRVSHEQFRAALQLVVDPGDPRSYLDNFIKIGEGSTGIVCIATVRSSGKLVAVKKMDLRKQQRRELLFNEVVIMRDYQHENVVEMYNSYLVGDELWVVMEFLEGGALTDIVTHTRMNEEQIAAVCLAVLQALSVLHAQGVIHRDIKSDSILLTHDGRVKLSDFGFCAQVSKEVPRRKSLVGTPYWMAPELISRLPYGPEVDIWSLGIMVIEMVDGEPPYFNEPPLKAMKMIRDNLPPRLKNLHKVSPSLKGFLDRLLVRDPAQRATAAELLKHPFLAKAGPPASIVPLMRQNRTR

[13] = target: cGMP-dependent protein kinase 1 (Homo sapiens) (UniProt Q13976); experiment: Inhibition of recombinant full-length human PKG1alpha at 1 uM using RRRLSFAEPG as substrate measured after 40 mins in presence of [gamma33P]ATP by scintillation counting method relative to control
cGMP-dependent protein kinase 1 (Homo sapiens), sequence (Q13976 whole entry): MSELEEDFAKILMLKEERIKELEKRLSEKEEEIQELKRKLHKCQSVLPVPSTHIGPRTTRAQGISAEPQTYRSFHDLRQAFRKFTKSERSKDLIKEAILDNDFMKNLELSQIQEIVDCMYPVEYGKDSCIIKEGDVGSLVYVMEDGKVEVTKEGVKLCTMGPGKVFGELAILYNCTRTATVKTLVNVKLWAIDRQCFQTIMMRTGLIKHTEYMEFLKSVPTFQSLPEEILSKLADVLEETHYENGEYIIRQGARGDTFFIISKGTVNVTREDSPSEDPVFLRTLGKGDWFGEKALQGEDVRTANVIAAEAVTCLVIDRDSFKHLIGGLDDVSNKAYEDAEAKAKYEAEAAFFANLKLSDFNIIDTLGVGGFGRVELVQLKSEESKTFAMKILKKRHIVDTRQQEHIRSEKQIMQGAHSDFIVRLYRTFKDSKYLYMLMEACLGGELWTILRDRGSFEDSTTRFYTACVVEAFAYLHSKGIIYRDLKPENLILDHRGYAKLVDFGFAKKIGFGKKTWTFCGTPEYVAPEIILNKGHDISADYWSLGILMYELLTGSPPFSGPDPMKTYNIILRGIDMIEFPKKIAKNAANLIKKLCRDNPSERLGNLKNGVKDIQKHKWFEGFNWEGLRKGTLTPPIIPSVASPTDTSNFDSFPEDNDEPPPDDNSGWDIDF

[14] = target: cAMP-dependent protein kinase catalytic subunit alpha (Homo sapiens) (UniProt P17612); experiment: Inhibition of recombinant full-length human PKA at 1 uM using Kemptide as substrate measured after 40 mins in presence of [gamma33P]ATP by scintillation counting method relative to control; method in brief: as §1
[15] = target: Tyrosine-protein kinase TXK (Homo sapiens) (UniProt P42681); experiment: Inhibition of human Txk (256 to end residues) at 1 uM using GEEPLYWSFPAKKK as substrate measured after 40 mins in presence of [gamma33P]ATP by scintillation counting method relative to control; method in brief: as §2
Tyrosine-protein kinase TXK (Homo sapiens), sequence (P42681 whole entry): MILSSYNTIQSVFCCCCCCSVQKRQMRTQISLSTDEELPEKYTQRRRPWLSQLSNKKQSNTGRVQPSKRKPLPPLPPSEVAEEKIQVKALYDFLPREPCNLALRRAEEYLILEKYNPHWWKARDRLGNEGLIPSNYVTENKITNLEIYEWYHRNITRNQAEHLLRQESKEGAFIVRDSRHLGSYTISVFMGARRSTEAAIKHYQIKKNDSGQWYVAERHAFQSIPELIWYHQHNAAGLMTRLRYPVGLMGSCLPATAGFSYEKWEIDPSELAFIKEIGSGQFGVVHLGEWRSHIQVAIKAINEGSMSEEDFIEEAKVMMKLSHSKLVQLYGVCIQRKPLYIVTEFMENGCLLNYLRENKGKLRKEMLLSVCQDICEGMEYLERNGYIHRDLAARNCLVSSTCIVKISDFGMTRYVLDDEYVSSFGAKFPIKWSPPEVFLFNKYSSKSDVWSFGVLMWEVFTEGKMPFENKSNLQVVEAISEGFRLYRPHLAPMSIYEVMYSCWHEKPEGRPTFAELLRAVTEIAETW

[16] = target: Calcium/calmodulin-dependent protein kinase type 1D (Homo sapiens) (UniProt Q8IU85); experiment: Inhibition of recombinant full-length human CaMK1delta at 1 uM using calmodulin as substrate measured after 40 mins in presence of [gamma33P]ATP by scintillation counting method relative to control
Calcium/calmodulin-dependent protein kinase type 1D (Homo sapiens), sequence (Q8IU85 whole entry, looked up): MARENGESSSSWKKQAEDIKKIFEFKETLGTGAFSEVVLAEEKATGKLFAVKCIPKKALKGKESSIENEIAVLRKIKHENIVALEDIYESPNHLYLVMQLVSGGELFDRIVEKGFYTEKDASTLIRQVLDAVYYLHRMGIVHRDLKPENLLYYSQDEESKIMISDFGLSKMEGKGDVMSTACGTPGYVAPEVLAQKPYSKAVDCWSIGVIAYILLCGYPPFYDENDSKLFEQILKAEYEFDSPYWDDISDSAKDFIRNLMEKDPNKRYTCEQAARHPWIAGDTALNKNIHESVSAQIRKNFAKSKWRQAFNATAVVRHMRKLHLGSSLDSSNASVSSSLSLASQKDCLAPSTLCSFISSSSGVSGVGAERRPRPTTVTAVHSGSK

[17] = target: CDK2/Cyclin A2 (Homo sapiens) (UniProt P24941+P20248); experiment: Inhibition of recombinant full-length human CDK2/cyclinA at 1 uM using Histone H1 as substrate measured after 40 mins in presence of [gamma33P]ATP by scintillation counting method relative to control; format: protein-complex assay
[18] = target: Ephrin type-A receptor 1 (Homo sapiens) (UniProt P21709); experiment: Inhibition of recombinant human EphA1 (568 to end residues) at 1 uM using KKKSPGEYVNIEF as substrate measured after 40 mins in presence of [gamma33P]ATP by scintillation counting method relative to control
NCI-H1299 [19] = experiment: Downregulation of KLF4 in human H1299 cells at 0.25 to 1 uM by Western blot analysis; format: functional, cell-based
[20] = target: Serine/threonine-protein kinase D2 (Homo sapiens) (UniProt Q9BZL6); experiment: Inhibition of recombinant full-length human PKD2 at 1 uM using KKLNRTLSVA as substrate measured after 40 mins in presence of [gamma33P]ATP by scintillation counting method relative to control

## CN(C)C(=O)c1cc2cnc(Nc3ccc(NC(=O)CCCCCCCN=C=S)cc3)nc2n1C1CCCC1
[1]
  inhibition: 88%
NCI-H1299 [2]
  Activity: inactive
[3]
  inhibition: -3%
[4]
  inhibition: 32%
[5]
  inhibition: 12%
A549
  inhibition: Dose-dependent effect
Homo sapiens
  inhibition: -1%
[6]
  inhibition: 30%
[7]
  inhibition: 29%
[8]
  inhibition: 23%
[9]
  inhibition: 1%
[10]
  inhibition: 33%
[11]
  inhibition: 68%
[12]
  inhibition: 10%
[13]
  inhibition: -3%
[14]
  inhibition: 1%
[15]
  inhibition: 81%
[16]
  inhibition: 3%
[17]
  inhibition: 58%
[18]
  inhibition: 44%
NCI-H1299 [19]
  Activity: Active
[20]
  inhibition: -6%
